Measured values reported in ChEMBL document CHEMBL2406978, “A novel one-pot synthesis and preliminary biological activity evaluation of cis-restricted polyhydroxy stilbenes incorporating protocatechuic acid and cinnamic acid fragments” (2013).
The source made the active and inactive calls. The calls are words filed in the database; no cut-off is given here.

Assays:
[1] = target: T1, Tyrosinase (Agaricus bisporus) (UniProt O42713); assay: Inhibition of mushroom tyrosinase using L-tyrosine as substrate at 23 uM after 30 mins by spectrophotometric analysis
T1 sequence (whole entry): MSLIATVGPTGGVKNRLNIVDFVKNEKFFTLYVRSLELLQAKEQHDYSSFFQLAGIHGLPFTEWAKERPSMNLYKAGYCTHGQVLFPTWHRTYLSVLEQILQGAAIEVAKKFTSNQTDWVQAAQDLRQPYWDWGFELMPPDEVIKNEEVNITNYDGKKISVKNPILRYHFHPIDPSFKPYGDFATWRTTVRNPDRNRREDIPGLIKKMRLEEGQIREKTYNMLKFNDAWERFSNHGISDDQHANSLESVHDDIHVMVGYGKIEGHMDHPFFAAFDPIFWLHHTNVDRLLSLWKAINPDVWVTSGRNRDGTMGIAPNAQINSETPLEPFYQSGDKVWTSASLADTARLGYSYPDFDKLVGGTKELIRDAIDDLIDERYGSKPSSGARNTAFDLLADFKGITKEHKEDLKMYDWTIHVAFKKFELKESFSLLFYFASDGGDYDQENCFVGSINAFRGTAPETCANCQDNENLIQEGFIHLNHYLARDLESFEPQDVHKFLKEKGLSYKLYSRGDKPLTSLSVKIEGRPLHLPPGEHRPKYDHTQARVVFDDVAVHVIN
Method in brief: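 Modified dopachrome method with L-tyrosine substrate, in 3 mL total: 1.0 mL 0.1 M phosphate buffer pH 6.8, 1.0 mL 1.5 mM tyrosine, 0.35 mL 0.2 mM inhibitor stock in DMSO, 0.35 mL water, and 0.30 mL mushroom tyrosinase at 192 U/mL. Reference used DMSO in place of inhibitor. Incubated 37 °C for 30 min, read at 475 nm; activity % = B/A × 100 (sample/reference absorbance).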

[2] = test system: Fusarium graminearum; assay: […] activity against Fusarium graminearum ATCC 24373 at 50 ug/ml after 24 hrs by agar well diffusion method relative to control; assay type: functional; details: ATCC 24373, 24 h
[3] = test system: Aspergillus flavus; assay: […] activity against Aspergillus flavus IMI 052104 at 50 ug/ml after 24 hrs by agar well diffusion method relative to control; assay type: functional; details: IMI 052104, 24 h
[4] = test system: Aspergillus niger; assay: […] activity against Aspergillus niger A3 at 50 ug/ml after 24 hrs by agar well diffusion method relative to control; assay type: functional; details: A3, 24 h
[5] = test system: Radical scavenging activity; assay: Antioxidant activity assessed as DPPH free radical scavenging activity at 3.3 uM measured every 10 mins; assay type: functional
Method in brief: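 Compound in methanol (0.5 mL) was added to 0.5 mL of 100 µM DPPH• stock solution, with a final compound level of 3.3 µM and DPPH•/substrate molar ratio 15 (radical in excess). Absorbance at 518 nm was read every 10 min until equilibrium. Methanol served as blank and caffeic acid as reference.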

[6] = test system: Fusarium graminearum; assay: […] activity against Fusarium graminearum ATCC 24373 at 0.17 umol/ml after 24 hrs by agar well diffusion method relative to control; assay type: functional, organism-based
[7] = test system: Candida albicans; assay: […] activity against Candida albicans ATCC 10231 at 50 ug/ml after 24 hrs by agar well diffusion method relative to nystatine; assay type: functional; details: ATCC 10231, 24 h
[8] = test system: Pseudomonas aeruginosa; assay: Antibacterial activity against Pseudomonas aeruginosa ATCC 10145 at 50 ug/ml after 24 hrs by agar well diffusion method; assay type: functional, organism-based
[9] = test system: Escherichia coli; assay: Antibacterial activity against Escherichia coli ATCC 25922 at 50 ug/ml after 24 hrs by agar well diffusion method; assay type: functional, organism-based
[10] = test system: Staphylococcus aureus; assay: Antibacterial activity against Staphylococcus aureus ATCC 25923 at 50 ug/ml after 24 hrs by agar well diffusion method; assay type: functional, organism-based
[11] = test system: Bacillus spizizenii; assay: Antibacterial activity against Bacillus subtilis ATCC 6633 at 50 ug/ml after 24 hrs by agar well diffusion method; assay type: functional
[12] = test system: Bacillus spizizenii; assay: Antibacterial activity against Bacillus subtilis ATCC 6633 at 50 ug/ml after 24 hrs by agar well diffusion method relative to amikacin; assay type: functional; details: ATCC 6633, 24 h
Method in brief: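 Agar well diffusion on dried overlays of each test strain. Wells of 7 mm received 100 µL of sample at 0.5 mg/mL in DMSO, with DMSO wells as negative control. Positive controls were an amikacin 30 µg disc for bacteria and 100 µL nystatin 10000 IU/mL for C. albicans. Plates were held 60 min at 4 °C for diffusion, then incubated 24 h at 30 or 37 °C. Inhibition zones were measured in mm, in triplicate, and growth inhibition was expressed relative to the positive control.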

Structure (SMILES)	inhibition [1]	inhibition at 50 µg/mL [2] [%]	inhibition at 50 µg/mL [3] [%]	inhibition at 50 µg/mL [4] [%]	Activity [5]	inhibition [6]	inhibition at 50 µg/mL [7] [%]	inhibition [8]	inhibition [9]	inhibition [10]	inhibition [11]	inhibition at 50 µg/mL [12] [%]
O=C(O)/C=C/c1ccc(O)c(O)c1 [CAFFEIC ACID]	Active	63	16	35	Active	–	–	–	–	–	–	–
O=C(O)/C(=C/c1ccccc1)c1cc(O)c(O)cc1C(=O)O	Active	89	43	34	Active	Active	40	inactive	inactive	inactive	inactive	–
O=C(O)/C(=C/c1ccc(O)c(O)c1)c1cc(O)c(O)cc1C(=O)O	Active	72	42	37	Active	–	45	inactive	inactive	inactive	inactive	–
COc1cc(C(=O)O)c(/C(=C\c2cc(C(C)(C)C)c(O)c(C(C)(C)C)c2)C(=O)O)cc1OC	Active	70	48	44	18%	–	48	–	–	–	–	44
O=C(O)/C(=C/c1ccc(O)cc1)c1cc(O)c(O)cc1C(=O)O	Active	72	42	38	Active	–	34	inactive	inactive	inactive	inactive	–
Oc1ccc(O)cc1	Active	–	–	–	–	–	–	–	–	–	–	–
O=C(O)c1ccc(O)c(O)c1 [PROTOCATECHUIC ACID]	Active	76	9	40	Active	–	–	–	–	–	–	–
CC(C)(C)c1cc(/C=C(/C(=O)O)c2cc(O)c(O)cc2C(=O)O)cc(C(C)(C)C)c1O	Active	76	52	44	Active	–	40	inactive	inactive	inactive	inactive	–
O=C(O)/C(=C/c1cc(O)c(O)c(O)c1)c1cc(O)c(O)cc1C(=O)O	Active	71	42	37	Active	–	40	inactive	inactive	inactive	inactive	–
